# Source: PubChem BioAssay
# An excerpt weighted towards active compounds, which were near 3.4% of everything screened.
# DUSP1 inh – inhibitors of human MKP-1 phosphatase | P28562 | recombinant MKP-1, OMFP hydrolysis fluorescence | inhibition, %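 (compounds tested at a single concentration somewhere between 10 and 100 µM)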 | 65,000 compounds, 0.15% hits | AID 374;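 active = inhibition above about 50%, limit read from the data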;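 also: 0% = DMSO max control wells and 100% = wells with enzyme stopped by NaOH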
# Target sequence (P28562 whole entry, looked up): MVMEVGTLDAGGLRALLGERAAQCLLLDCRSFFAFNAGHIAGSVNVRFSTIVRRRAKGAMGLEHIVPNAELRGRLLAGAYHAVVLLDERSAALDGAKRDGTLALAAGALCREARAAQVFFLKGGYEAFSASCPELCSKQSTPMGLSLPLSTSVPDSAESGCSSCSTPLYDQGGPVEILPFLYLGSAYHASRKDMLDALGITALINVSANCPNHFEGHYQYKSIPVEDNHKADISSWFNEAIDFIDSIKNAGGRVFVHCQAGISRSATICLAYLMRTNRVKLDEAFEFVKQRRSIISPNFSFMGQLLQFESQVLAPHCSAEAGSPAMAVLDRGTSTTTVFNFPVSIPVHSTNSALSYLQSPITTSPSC
# JNK3 inh – blocks human JNK3 kinase activity. inhibition, % at 8 µM. purified JNK3 kinase activity, HTS. P53779. 60,000 compounds, 0.61% hits; in the data active = inhibition above about 17%;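 also: 0% = DMSO and 100% = reference inhibitor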
# RORA act – RORA (human) activation | AID 560 | activation, % at 10 µM | P35398 | 65,000 compounds, 1.5% hits | CHO-K1 Gal4-RORA LBD luciferase reporter, luminescence; percent increase over mock-subtracted basal signal;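 active = activation above the mean of all tested compounds plus 3 SD, cut at about 49% in these data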;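 also: 0% = DMSO-treated RORA cells and 100% = added signal equal to DMSO minus mock-transfected cells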
# Hsp90 block – displaces geldanamycin probe from tumor Hsp90; inhibition, % at 30 µM; AID 429; NCI-N417 lysate Hsp90, Cy3B-geldanamycin FP displacement; 64,000 compounds, 0.35% hits;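 active = inhibition above 50%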;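 also: 0% = tracer plus lysate wells and 100% = tracer alone without lysate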
# Cdc25B inh – human M-phase inducer phosphatase 2 inhibition | recombinant Cdc25B, OMFP fluorescence Ex485/Em525 | inhibition, %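 (compounds tested at 10 µM final in the well)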 | 65,000 compounds, 0.1% hits | P30305; in the data active = inhibition above about 50%
# SF1 activator – activators of human nuclear receptor SF-1; CHO-K1 Gal4-SF-1 LBD luciferase reporter; % increase over DMSO SF-1-specific signal; activation, % at 10 µM; 65,000 compounds, 1.9% hits; AID 522;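 active = activation above the mean activation of all tested compounds plus 3 SD, cut at about 50% in these data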
#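 Test system: transient Gal4-SF-1 LBD reporter, CHO-K1; Amount: 4,000 CHO-K1 cells per well; Doses: 10 µM only; Timing: compound exposure 20 h at 37 °C; Signal: luciferase light emission; Read-out basis: percent activation relative to DMSO median and mock-transfected background; Control set: DMSO negative control and −SF1 background wells; Replicates: one test per compound.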
# An asterisk follows results filed as active; . = no result shown.
SMILES,DUSP1 inh,JNK3 inh,RORA act,Hsp90 block,Cdc25B inh,SF1 activator
CCCCCC1CCC(C(=O)O)CC1 (configuration not stated),53.7*,-3.2,-0.2,0.9,-4.4,-16.5
CCCNCCCC(C)Nc1cc(OC)cc2c(C)ccnc12 (configuration not stated),.,.,.,-6.1,.,.
Cc1cccc(C#Cc2ccccc2)n1,.,.,.,-1.2,.,.
CCn1c(Sc2ccc(N)cc2Cl)nc2ccccc21,-5.2,3.2,-24.6,2.6,-6.8,-24.2
O=C(OCC(=O)c1c[nH]c2ccccc12)C1=COCCO1,-15.4,4.0,54.8*,-5.5,-5.2,109.2*
CC(C)(C)c1cc(C(=O)O)c(CN2CCCCC2)o1,-15.7,6.3,-1.8,0.1,79.4*,-5.6
CCOC(=O)CC(=O)CSc1nc(-c2cccnc2)ccc1C#N,10.7,-0.6,21.6,-8.2,-0.9,26.6
O=C(c1ccco1)N1CCN(C(=O)C2CCCO2)CC1 (configuration not stated),5.0,-1.9,-13.6,1.2,-0.9,-12.3
CC(=O)c1cccc(NC(=O)CSc2nnc(-c3ccc(S(=O)(=O)N4CCCC4)cc3)o2)c1,-4.2,5.5,0.7,60.7*,6.4,-16.0
Cc1ccc2nc(NC(=O)c3ccc(Cn4cc(Cl)cn4)o3)sc2c1,7.1,3.6,55.4*,-7.5,1.4,12.7
COc1ccc(C(=O)c2sc(NC(C)C)nc2N)cc1OC,-17.2,14.7,-21.1,-5.0,20.3,0.8
Cc1nc2ccc(NC(=O)Cc3cccs3)cc2s1,15.1,-0.7,53.4*,-7.8,-4.6,79.6*
CCOc1ccc2cc(C#N)c(SCC(=O)N3CCC(C)CC3)nc2c1,1.9,-0.6,1.9,-7.2,1.2,-1.6
Cn1cnnc1SCC(=O)c1ccc2c(c1)CCCC2,0.8,1.4,32.2,53.7*,-13.3,21.7
CCOC(=O)N1CCN(S(=O)(=O)c2ccc3c(c2)SC(C)C(=O)N3)CC1 (configuration not stated),14.1,6.9,-3.7,0.2,-13.4,-16.8
CN1C2CCC1CC(NC(=O)c1nn(C)c3ccccc13)C2 (configuration not stated),.,.,.,-1.8,.,.
O=C(COc1ccccc1)n1nc(-c2ccc(Cl)cc2)nc1NCc1ccco1,-1.8,8.0,59.7*,1.6,-2.1,31.4
Cc1nc2ccc(C(=O)c3ccccc3)cc2[nH]1,-7.3,9.1,12.6,-3.5,-5.3,56.9*
COc1cc(NC(C)=O)c2ncccc2c1,.,.,.,2.3,.,.
CCN1C(=S)SC(=O)C1=C1C=C(C)N(Cc2ccco2)C(C)=C1,9.4,.,18.5,.,-0.7,52.9*
COc1ccc(OCCSc2nnc(-c3ccoc3C)n2C)cc1,-3.2,-1.7,-20.5,-1.3,-12.8,-3.9
O=C(CSc1ncccc1-c1nc2ccccc2[nH]1)N1CCN(c2ccccc2F)CC1,-4.1,27.9*,13.1,-4.5,-10.8,-20.4
CCn1c(SCC(=O)Nc2ccc(Cl)cc2)nnc1C1CC1,-1.1,21.8*,-16.0,0.4,-6.5,-0.3
O=C(CSc1nc2ccccc2c(=O)[nH]1)Nc1ccc(S(=O)(=O)N2CCCC2)cc1,53.2*,-2.2,-12.1,-2.5,0.0,-10.7
COc1ccc(C(=O)CN2C(=O)c3ccccc3C2=O)c(OC)c1C,19.9,-6.4,-2.0,-4.5,-7.6,-2.0
SMILES,DUSP1 inh,JNK3 inh,RORA act,Hsp90 block,Cdc25B inh,SF1 activator
O=C(c1cnn(-c2nc3ccccc3s2)c1)c1ccccc1O,9.2,0.2,51.9*,4.4,-1.9,35.7
O=C(Nc1ccc2oc(-c3ccccc3F)nc2c1)c1ccc2c(c1)OCCO2,40.1,-5.2,61.1*,1.7,5.9,30.8
CCCSc1nnc(-c2c[nH]c3ccccc23)n1C,9.5,-0.5,30.3,1.6,0.5,51.6*
Cc1cc2c(cc1Cl)N(C(=O)Nc1ccnc3ccccc13)CC2,.,.,.,-1.2,.,.
COC(=O)c1c(NC(=O)CC2SCC(C(=O)OC)NC2=O)sc2c1CCCC2 (configuration not stated),14.1,5.0,51.7*,1.0,6.1,0.3
CCS(=O)(=O)N1CCC(C(=O)NCCCN2CCCC2)CC1,7.8,-1.3,3.5,-2.9,2.3,0.6
Cc1cc(C(=O)Nc2sc3c(c2C#N)CCCC3)no1,4.5,5.6,40.7,-1.3,-7.5,71.0*
C=CCn1c(N)c(-c2nc3ccccc3n2C)sc1=S,10.2,-6.3,19.6,-26.2,-8.5,-10.2
O=S(=O)(Cc1nc2ccccc2s1)c1ccccc1,18.5,-3.1,49.8*,1.0,24.7,110.1*
Cc1cccc(-n2ncc3c(N)ncnc32)c1,-2.6,3.2,32.5,0.1,6.9,37.9
Fc1cccc(CSc2nc3ccncc3[nH]2)c1,-2.3,1.8,25.1,-2.2,-42.3,50.9*
COc1ccc(CCNC(=O)Cn2cnc3c(nnn3Cc3ccccc3F)c2=O)cc1OC,1.6,-8.8,2.5,-0.3,-0.7,-8.1
Cc1ccc(-c2nsc3c(N4CCN(C(=O)c5ccco5)CC4)ncnc23)cc1,20.7,3.0,-1.3,-1.6,3.9,13.4
O=C(Nc1ccccc1)N1CCC(c2ccccc2)C1 (configuration not stated),-12.4,3.2,44.5,-4.2,-1.8,68.4*
Clc1ccc(OCc2nc(-c3ccncc3)no2)c(Cl)c1,4.5,5.1,47.7,-0.7,-1.3,85.7*
Cc1cc(-c2ccc(F)cc2)nc2cc(C(N)=O)nn12,5.7,-6.8,-10.7,-5.6,-12.4,-4.1
Cc1ccc2nc(NC(=O)c3ccc(Cl)s3)sc2c1,0.0,3.5,85.8*,-0.6,-18.9,53.8*
Cc1cccc(-n2ncc3c(N4CCC5(CC4)OCCO5)ncnc32)c1,3.6,-2.4,49.0*,-0.5,4.8,97.6*
COc1ccc2nc3sc(C(=O)NCc4cccs4)c(N)c3cc2c1,2.0,4.1,-18.4,-2.3,-12.8,74.4*
CN1Cc2cc(C(=O)c3cc(Cl)cc(CSc4ncccn4)c3O)cnc2NC1=O,54.7*,1.7,-26.5,-21.1,5.3,-50.0
Cc1occc1C(=O)NC(C)CCc1ccccc1 (configuration not stated),1.3,-0.1,-16.8,-3.7,-8.5,1.3
CC(=O)Nc1cccc(NC(=O)CSc2nnc(Cc3cccn3C)n2CCc2ccccc2)c1,24.0,2.9,0.0,-4.7,-7.0,-18.4
O=C(CSc1nnc2ccccn12)c1ccc2c(c1)OCCO2,-7.0,2.1,50.6*,2.9,8.7,63.5*
CN1CCN(C(=O)c2cccc(COc3cc(Cl)ccc3Cl)c2)CC1,4.1,-2.0,45.7,-1.5,-6.3,69.3*
COc1cc(NS(C)(=O)=O)ccc1Nc1c2ccccc2nc2ccccc12,.,.,.,1.5,.,.
OCCN(Cc1ccccc1)Cc1ccc(F)c(F)c1,-8.5,-2.9,-11.0,1.1,-3.3,-9.7
